Experimental data published in ChEMBL document CHEMBL1141216, “Mono- or diphenylpyridazines connected to N-(2,4-difluorophenyl)-N'-heptylurea as acyl-CoA:cholesterol acyltransferase inhibitors” (J Med Chem, 2005).

What was measured:
[1] = target: T1, Sterol O-acyltransferase 1 (Rattus norvegicus) (UniProt O70536); experiment: Inhibition of ACAT expressed in rat liver microsomes at 50 ug/ml; settings: Microsome
T1 sequence (whole entry): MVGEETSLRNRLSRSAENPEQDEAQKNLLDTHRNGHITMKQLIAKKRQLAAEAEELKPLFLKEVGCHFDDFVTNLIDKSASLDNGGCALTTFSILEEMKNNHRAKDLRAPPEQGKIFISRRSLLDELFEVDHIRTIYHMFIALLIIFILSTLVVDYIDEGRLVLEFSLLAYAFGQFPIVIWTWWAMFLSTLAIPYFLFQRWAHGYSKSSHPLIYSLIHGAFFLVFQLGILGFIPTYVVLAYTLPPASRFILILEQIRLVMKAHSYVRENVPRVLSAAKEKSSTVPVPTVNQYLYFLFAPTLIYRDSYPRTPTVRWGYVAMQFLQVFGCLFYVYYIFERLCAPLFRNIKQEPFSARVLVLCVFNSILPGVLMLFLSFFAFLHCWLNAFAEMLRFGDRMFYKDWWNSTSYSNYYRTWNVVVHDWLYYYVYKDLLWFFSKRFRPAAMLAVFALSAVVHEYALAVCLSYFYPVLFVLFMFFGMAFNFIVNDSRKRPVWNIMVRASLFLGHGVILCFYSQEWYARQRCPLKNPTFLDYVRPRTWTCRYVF
In short: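 Rat liver microsomes were the enzyme source, assayed by a previously described method. Compounds were tested at 50 μg/mL, and the readout was % ACAT inhibition. Values are means of three experiments differing by less than 10%. GERI-BP001M served as reference.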

[2] = target: T2, Sterol O-acyltransferase 1 (Rattus norvegicus, UniProt O70536); experiment: Inhibition of ACAT expressed in rat liver microsomes; parameters: species or system Microsome
T2 sequence (O70536 whole entry): T1 sequence (whole entry)

[3] = target: T3, Sterol O-acyltransferase 2 (Homo sapiens, UniProt O75908); experiment: Inhibition of human ACAT2 expressed in Hi5 cells; parameters: species or system BTI-TN-5B1-4
T3 sequence (O75908 whole entry): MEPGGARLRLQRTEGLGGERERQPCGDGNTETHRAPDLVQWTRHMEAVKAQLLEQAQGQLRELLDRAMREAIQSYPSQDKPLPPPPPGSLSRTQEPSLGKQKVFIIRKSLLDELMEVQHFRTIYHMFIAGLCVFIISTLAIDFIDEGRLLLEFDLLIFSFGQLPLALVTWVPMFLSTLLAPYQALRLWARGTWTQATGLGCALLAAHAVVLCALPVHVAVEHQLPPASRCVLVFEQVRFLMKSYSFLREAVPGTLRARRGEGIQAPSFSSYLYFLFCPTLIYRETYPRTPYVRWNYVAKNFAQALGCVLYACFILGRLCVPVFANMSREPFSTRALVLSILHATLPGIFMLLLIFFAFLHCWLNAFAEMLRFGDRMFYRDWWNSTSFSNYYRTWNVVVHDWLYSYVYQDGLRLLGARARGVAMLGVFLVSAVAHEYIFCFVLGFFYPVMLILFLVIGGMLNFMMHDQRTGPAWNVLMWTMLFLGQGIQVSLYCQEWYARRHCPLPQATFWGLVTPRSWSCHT
In short: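 Human ACAT-2 was expressed by baculovirus in Hi5 insect cells, and microsomal fractions of these cells were the enzyme source. Activity was measured by the Brecher and Chan method with slight modification.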

[4] = target: T4, Sterol O-acyltransferase 1 (Homo sapiens, UniProt P35610); experiment: Inhibition of human ACAT1 expressed in Hi5 cells; parameters: species or system BTI-TN-5B1-4
T4 sequence (P35610 whole entry): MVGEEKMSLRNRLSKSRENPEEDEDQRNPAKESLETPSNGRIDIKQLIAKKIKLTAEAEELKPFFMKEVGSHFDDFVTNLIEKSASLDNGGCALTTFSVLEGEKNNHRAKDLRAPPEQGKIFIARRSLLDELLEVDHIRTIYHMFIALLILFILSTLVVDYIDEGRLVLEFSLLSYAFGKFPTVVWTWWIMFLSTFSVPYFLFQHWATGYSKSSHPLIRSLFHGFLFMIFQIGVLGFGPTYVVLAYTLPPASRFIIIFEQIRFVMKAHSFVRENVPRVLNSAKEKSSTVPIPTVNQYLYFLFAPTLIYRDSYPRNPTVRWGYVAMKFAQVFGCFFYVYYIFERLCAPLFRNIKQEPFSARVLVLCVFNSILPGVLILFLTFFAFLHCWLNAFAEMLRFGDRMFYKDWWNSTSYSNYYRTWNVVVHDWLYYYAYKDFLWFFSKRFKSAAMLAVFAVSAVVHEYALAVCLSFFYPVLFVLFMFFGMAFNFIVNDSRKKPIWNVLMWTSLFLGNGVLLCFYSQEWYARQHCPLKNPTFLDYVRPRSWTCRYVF

Row | inhibition [1] [%] | IC50 [2] [nM] | IC50 [3] [nM] | IC50 [4] [nM] | SMILES
1 | 87 | 2320 | 1740 | – | CCCCCCCN(CCCCCNc1cc(-c2ccccc2)c(-c2ccccc2)nn1)C(=O)Nc1ccc(F)cc1F
2 | 65 | – | – | – | CCCCCCCN(CCCCC[S+]([O-])c1cc(-c2ccccc2)c(-c2ccccc2)nn1)C(=O)Nc1ccc(F)cc1F (centres undefined)
3 | 70 | – | – | – | CCCCCCCN(CCCCCS(=O)(=O)c1cc(-c2ccccc2)c(-c2ccccc2)nn1)C(=O)Nc1ccc(F)cc1F
4 | 75 | – | – | – | CCCCCCCN(CCCCCSc1cc(-c2ccccc2)c(-c2ccccc2)nn1)C(=O)Nc1ccc(F)cc1F
5 | 46 | 36400 | 101000 | – | CCCCCCCN(CCCCCNc1cc(-c2ccccc2)cnn1)C(=O)Nc1ccc(F)cc1F
6 | 44 | – | – | – | CCCCCCCN(CCCCCSc1ccc(-c2ccccc2)nn1)C(=O)Nc1ccc(F)cc1F
7 | 62 | – | – | – | CCCCCCCN(CCCCC[S+]([O-])c1cc(-c2ccccc2)cnn1)C(=O)Nc1ccc(F)cc1F (centres undefined)
8 | 55 | – | – | – | CCCCCCCN(CCCCC[S+]([O-])c1ccc(-c2ccccc2)nn1)C(=O)Nc1ccc(F)cc1F (centres undefined)
9 | 75 | – | – | – | CCCCCCCN(CCCCCSc1cc(-c2ccccc2)cnn1)C(=O)Nc1ccc(F)cc1F
10 | 89 | 1210 | 2070 | 5340 | CCCCCCCN(CCCCCNc1ccc(-c2ccccc2)nn1)C(=O)Nc1ccc(F)cc1F
11 | 43 | – | – | – | CCCCCCCN(CCCCCS(=O)(=O)c1ccc(-c2ccccc2)nn1)C(=O)Nc1ccc(F)cc1F
12 | 67 | – | – | – | CCCCCCCN(CCCCCS(=O)(=O)c1cc(-c2ccccc2)cnn1)C(=O)Nc1ccc(F)cc1F
